Test results taken from ChEMBL document CHEMBL1134586, “S(+)-4-(1-Phenylethylamino)quinazolines as inhibitors of human immunoglobulin E synthesis: potency is dictated by stereochemistry and atomic point charges at N-1” (J Med Chem, 2001).

Assays:
B-cell = test: Antiproliferative effects in the human B-cell line transfected with a plasmid in which luciferase gene is under the control of a 630bp, involved in the IL-4 response which induces IgE-GLP activity.; format: functional, cell-based
In short: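 Viability of the stably transfected BL2 luciferase-reporter clone was measured in cultures run in parallel with the reporter assay. Intact mitochondria were quantified in duplicates, and half-maximal inhibition came from a logistic fit.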

Homo sapiens = species on record: Homo sapiens; test: Direct inhibition of the IgE-Germ line promoter (IGE-GLP-RGA) activity which is responsible in synthesis of IgE in human splenocytes; format: functional
In short: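 BL2 B-cells were stably transfected with luciferase under a 630 bp IgE-germline promoter fragment and selected in G418. Cells were lysed for dual-luciferase readout in duplicates, and IC₅₀ came from a logistic fit.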

[1] = biological target: Epidermal growth factor receptor (Homo sapiens, UniProt P00533); test: Inhibition of EGF-induced Tyrosine phosphorylation in A431 cells expressing EGF-R
Sequence of Epidermal growth factor receptor (P00533 whole entry): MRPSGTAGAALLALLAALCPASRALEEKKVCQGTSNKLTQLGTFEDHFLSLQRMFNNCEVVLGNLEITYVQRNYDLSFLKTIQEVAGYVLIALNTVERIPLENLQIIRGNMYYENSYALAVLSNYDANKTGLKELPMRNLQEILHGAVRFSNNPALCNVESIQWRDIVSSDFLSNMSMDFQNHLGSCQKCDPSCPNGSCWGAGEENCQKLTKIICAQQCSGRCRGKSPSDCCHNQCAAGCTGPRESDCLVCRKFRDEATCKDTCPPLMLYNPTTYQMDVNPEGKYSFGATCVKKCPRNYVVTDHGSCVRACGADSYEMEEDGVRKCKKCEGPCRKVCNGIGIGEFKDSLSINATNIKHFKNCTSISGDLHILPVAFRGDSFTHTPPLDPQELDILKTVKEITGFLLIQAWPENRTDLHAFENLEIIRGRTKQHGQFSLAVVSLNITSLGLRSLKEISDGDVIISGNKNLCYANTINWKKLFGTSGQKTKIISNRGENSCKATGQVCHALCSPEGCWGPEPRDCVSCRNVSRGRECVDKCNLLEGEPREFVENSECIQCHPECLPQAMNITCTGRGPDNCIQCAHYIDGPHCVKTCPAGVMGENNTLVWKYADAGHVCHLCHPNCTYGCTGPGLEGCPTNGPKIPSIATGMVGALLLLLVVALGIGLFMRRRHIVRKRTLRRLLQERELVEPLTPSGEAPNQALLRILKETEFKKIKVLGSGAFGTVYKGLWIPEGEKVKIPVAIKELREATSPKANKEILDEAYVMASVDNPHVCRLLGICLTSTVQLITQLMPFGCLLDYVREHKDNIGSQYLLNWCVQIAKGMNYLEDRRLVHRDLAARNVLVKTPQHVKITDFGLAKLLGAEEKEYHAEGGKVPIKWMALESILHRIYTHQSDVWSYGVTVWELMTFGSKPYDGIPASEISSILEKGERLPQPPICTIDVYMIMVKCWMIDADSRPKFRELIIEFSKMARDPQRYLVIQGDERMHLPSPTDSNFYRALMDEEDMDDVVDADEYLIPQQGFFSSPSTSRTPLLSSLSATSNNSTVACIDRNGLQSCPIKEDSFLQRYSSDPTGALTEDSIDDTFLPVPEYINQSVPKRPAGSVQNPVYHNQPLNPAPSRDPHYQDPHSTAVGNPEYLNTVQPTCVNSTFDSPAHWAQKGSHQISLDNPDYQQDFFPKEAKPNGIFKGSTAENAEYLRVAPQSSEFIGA

IC50 (Homo sapiens) [nM]	IC50 [1] [nM]	Structure (SMILES)	IC50 (B-cell) [nM]
130		Cc1csc2ncnc(N[C@@H](C)c3ccccc3)c12	1480
> 2000		Cc1cc(N[C@@H](C)c2ccccc2)nc(N)n1	> 2000
370		C[C@H](Nc1ncnc2sccc12)c1ccccc1	> 2000
> 2000		c1ccc(CNc2ncnc3ccccc23)cc1	> 2000
> 2000		Cc1cc2c(N[C@@H](C)c3ccccc3)[nH]cnc-2n1	> 2000
127		C[C@H](Nc1ncnc2ccccc12)c1ccccc1	> 2000
46		Cc1ccc([C@H](C)Nc2ncnc3ccccc23)cc1	> 2000
701		C[C@H](Nc1ccnc2ccccc12)c1ccccc1	> 2000
45		COc1ccc([C@H](C)Nc2ncnc3ccccc23)cc1	> 2000
> 2000		C[C@H](Nc1nccc2ccccc12)c1ccccc1	> 2000
147		CC[C@H](Nc1ncnc2ccccc12)c1ccccc1	> 2000
	50	C[C@H](Nc1[nH]cnc2c3ccccc3nc1-2)c1ccccc1	
> 2000		C[C@@H](Nc1ncnc2ccccc12)c1ccc2ccccc2c1	> 2000
> 2000		Cc1cc(N[C@@H](C)c2ccccc2)c2ccccc2n1	> 2000
23		COc1cccc([C@H](C)Nc2ncnc3ccccc23)c1	> 2000
> 2000		C[C@@H](Nc1ncnc2ccccc12)C1CCCCC1	> 2000
> 2000		Cc1csc2c(N[C@@H](C)c3ccccc3)ncnc12	> 2000
> 2000		c1ccc2c(c1)CC[C@@H]2Nc1ncnc2ccccc12	> 2000
1020		c1ccc2c(c1)CC[C@H]2Nc1ncnc2ccccc12	> 2000
> 2000		c1ccc(Nc2ncnc3ccccc23)cc1	> 2000
931		CSc1nccc(N[C@@H](C)c2ccccc2)n1	> 2000
> 2000		C[C@@H](Nc1ncnc2ccccc12)c1ccccc1	> 2000
14		C[C@H](Nc1ncnc2ccccc12)c1ccc2ccccc2c1	1630
81		C[C@H](Nc1ncnc2ccccc12)C1CCCCC1	> 2000
149		OC[C@H](Nc1ncnc2ccccc12)c1ccccc1	> 2000
72		C[C@H](Nc1ncnc2ccccc12)c1ccc(Br)cc1	> 2000
> 2000		COc1cc2ncnc(N[C@@H](C)c3ccccc3)c2cc1OC	> 2000
> 2000		C[C@H](Nc1ncnc2ccsc12)c1ccccc1	> 2000
> 2000		C[C@H](Nc1[nH]cnc2ncnc1-2)c1ccccc1	> 2000
> 2000		CC(c1ccccc1)N(C)c1ncnc2ccccc12 (centres undefined)	> 2000
